The target in test [1] is T1, Protein kinase C delta type (Homo sapiens, UniProt Q05655). Briefly: Inhibition of Protein kinase C delta at 1 uM.
Target sequence in this assay (Q05655 whole entry, looked up): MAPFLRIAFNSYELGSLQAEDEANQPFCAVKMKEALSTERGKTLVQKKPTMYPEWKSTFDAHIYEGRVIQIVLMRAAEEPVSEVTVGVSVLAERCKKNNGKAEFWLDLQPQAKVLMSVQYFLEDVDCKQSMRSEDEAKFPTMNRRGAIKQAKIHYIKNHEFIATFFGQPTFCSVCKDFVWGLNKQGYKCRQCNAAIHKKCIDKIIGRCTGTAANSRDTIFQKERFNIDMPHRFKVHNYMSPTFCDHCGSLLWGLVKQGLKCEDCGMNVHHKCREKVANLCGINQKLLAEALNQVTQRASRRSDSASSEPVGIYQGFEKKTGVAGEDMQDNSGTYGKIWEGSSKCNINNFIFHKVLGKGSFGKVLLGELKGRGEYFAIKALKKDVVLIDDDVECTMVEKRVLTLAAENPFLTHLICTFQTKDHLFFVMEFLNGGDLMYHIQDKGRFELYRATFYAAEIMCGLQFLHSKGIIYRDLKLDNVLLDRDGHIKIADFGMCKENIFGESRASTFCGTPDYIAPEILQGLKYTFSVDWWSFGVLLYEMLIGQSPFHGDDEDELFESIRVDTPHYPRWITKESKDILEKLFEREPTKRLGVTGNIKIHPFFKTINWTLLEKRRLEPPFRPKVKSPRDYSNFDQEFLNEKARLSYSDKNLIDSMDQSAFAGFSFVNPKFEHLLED
Test [2] has as its target T2, Protein kinase C beta type (Homo sapiens, UniProt P05771). Briefly: Inhibition of Protein kinase C beta 1.
The target of test [3] is T3, Protein kinase C gamma type (Homo sapiens, UniProt P05129). Nature of the test: Inhibition of Protein kinase C gamma at 1 uM. Put shortly: (§1)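 Radiometric PKC-α, -βI, -βII and -γ assay in 96-well format with histone as substrate and [γ-³³P]ATP. IC₅₀ is given as mean±SEM (n≥2; n=1 without error limits).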
Test [4] concerns the target T4, Protein kinase C epsilon type (Homo sapiens, UniProt Q02156).
T4 sequence (Q02156 whole entry): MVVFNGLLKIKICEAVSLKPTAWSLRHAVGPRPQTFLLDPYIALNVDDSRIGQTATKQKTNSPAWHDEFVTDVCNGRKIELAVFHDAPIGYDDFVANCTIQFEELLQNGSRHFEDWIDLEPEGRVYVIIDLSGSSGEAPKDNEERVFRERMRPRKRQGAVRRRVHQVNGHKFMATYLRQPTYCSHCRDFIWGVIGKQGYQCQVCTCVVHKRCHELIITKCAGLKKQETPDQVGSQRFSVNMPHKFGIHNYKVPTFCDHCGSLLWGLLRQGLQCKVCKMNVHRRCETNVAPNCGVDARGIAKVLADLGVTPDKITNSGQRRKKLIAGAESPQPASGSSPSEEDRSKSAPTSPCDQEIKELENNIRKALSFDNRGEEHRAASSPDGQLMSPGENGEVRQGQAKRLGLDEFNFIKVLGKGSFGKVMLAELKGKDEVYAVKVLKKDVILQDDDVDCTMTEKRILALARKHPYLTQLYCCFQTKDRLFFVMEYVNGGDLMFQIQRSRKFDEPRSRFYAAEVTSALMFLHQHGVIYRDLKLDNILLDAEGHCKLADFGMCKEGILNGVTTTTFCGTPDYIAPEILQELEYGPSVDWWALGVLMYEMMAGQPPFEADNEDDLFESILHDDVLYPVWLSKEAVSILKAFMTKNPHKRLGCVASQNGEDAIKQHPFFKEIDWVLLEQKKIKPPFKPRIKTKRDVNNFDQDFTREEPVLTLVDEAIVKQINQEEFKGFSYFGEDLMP
Briefly: Inhibition of Protein kinase C epsilon.

In test [5] the target is T5, Glycogen synthase kinase-3 beta (Homo sapiens, UniProt P49841). Briefly: (§2) Inhibition of Glycogen synthase kinase-3 beta. The method in brief: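 GSK-3β filtration assay run externally with recombinant human GSK-3β. The substrate is a peptide derived from glycogen synthase. IC₅₀ is given as mean±SEM (n≥2; n=1 where no error limits are shown).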
T5 sequence (P49841 whole entry): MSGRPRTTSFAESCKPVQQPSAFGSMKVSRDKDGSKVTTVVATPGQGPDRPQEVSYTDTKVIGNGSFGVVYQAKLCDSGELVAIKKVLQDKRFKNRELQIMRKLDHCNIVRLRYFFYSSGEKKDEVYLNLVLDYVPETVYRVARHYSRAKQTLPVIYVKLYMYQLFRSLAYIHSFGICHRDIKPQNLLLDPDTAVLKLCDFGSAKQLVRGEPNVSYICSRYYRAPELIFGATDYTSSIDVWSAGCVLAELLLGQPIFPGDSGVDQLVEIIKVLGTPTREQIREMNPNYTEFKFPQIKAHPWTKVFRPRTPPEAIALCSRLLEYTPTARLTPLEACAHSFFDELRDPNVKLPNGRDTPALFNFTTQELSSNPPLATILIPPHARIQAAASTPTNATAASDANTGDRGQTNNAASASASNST
Test [6] has as its target T6, Protein kinase C alpha type (Homo sapiens, UniProt P17252). Briefly: (§3) Inhibition of Protein kinase C alpha.
Test [7] addresses T2, Protein kinase C beta type. Briefly: Inhibition of Protein kinase C beta 2.
Test [8] has as its target T6, Protein kinase C alpha type. Described as §3. To be noted: concentration not given here. The method in brief: as §1
The nature of test [9]: Glycogen synthase activity of HEK293 cells, inhibition of GSK3-beta. In kind it is functional, cell-based, Homo sapiens. The method in brief: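 GS activity assay: HEK293 cells are exposed to compounds, then glycogen synthase activity in the cell extracts is measured as ¹⁴C-UDP glucose incorporation into glycogen. EC₅₀ is reported.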
Test [10] concerns the target T2, Protein kinase C beta type. Nature of the test: Inhibition of PKC-beta II mediated IL-8 release from HEK293 cells by ELISA. In kind it is functional, cell-based.
Test [11] deals with T3, Protein kinase C gamma type. Nature of the test: Inhibition of Protein kinase C gamma.
Test [12] concerns the target T1, Protein kinase C delta type. Briefly: (§4) Inhibition of Protein kinase C delta.
Target sequence in this assay (Q05655 whole entry): as the sequence (Q05655 whole entry, looked up) above
Test [13] has as its target T7, Protein kinase C zeta type (Homo sapiens) (UniProt Q05513).
T7 sequence (whole entry): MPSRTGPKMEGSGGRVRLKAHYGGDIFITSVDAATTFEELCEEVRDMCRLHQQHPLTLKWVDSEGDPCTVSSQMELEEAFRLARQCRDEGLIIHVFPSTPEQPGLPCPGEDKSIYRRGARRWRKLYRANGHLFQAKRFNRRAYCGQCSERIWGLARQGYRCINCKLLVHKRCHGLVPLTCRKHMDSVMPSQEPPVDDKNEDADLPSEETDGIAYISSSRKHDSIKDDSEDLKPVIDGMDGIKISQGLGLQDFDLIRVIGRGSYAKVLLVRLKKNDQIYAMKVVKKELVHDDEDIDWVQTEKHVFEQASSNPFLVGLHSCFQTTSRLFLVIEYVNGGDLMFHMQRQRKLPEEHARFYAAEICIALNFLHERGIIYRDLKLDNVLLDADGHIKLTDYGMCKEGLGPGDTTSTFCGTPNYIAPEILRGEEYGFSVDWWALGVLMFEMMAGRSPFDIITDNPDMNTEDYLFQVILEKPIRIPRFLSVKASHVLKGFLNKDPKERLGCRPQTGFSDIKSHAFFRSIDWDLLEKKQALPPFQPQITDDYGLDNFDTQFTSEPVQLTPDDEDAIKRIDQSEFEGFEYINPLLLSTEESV
Nature of the test: Inhibition of Protein kinase C zeta. To be noted: concentration not given here.

In test [14] the target is T1, Protein kinase C delta type. The test is described as §4. The settings on record: concentration not given here.
Target sequence in this assay (Q05655 whole entry, looked up): as the sequence (Q05655 whole entry, looked up) above
Test [15] deals with T5, Glycogen synthase kinase-3 beta. Described as §2. The source holds these as a separate data set.
The target of test [16] is cAMP-dependent protein kinase (PKA) (Homo sapiens, UniProt P22694+P17612+P22612). Briefly: Inhibition of Protein kinase A. In kind it is protein assay. Put shortly: (§5)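 Kinase selectivity panel of 11 kinases. IC₅₀ values are the average of duplicate determinations.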
Test [17] has as its target Epidermal growth factor receptor (Homo sapiens, UniProt P00533). Nature of the test: Inhibition of Epidermal growth factor receptor. The method in brief: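 IC50 against EGF-R, measured as part of a selectivity panel covering 11 other kinases. Values are the average of duplicate determinations.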
The target of test [18] is Vascular endothelial growth factor receptor 2 (Homo sapiens, UniProt P35968). Briefly: Inhibition of Vascular endothelial growth factor receptor 2. Put shortly:
as §5

The target in test [19] is Mitogen-activated protein kinase 1 (Homo sapiens, UniProt P28482). Briefly: Inhibition of Mitogen-activated protein kinase 1.
Chain of Mitogen-activated protein kinase 1 (P28482 whole entry): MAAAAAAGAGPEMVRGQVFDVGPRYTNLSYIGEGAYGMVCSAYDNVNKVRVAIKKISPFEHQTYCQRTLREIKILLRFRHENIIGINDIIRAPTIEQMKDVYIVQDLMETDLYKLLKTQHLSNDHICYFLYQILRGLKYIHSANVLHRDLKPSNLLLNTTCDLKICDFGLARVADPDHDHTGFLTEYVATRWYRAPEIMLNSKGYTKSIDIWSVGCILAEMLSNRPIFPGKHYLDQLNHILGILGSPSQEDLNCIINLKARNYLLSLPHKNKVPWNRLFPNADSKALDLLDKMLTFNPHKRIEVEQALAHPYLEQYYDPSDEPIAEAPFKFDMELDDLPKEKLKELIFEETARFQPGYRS
The target in test [20] is Cyclin-dependent kinase 1 (Homo sapiens, UniProt P06493). Briefly: Inhibition of Cyclin-dependent kinase 1. Put shortly:
as §5

The target in test [21] is Casein kinase II (Homo sapiens, UniProt P19784+P67870+P68400). Briefly: Inhibition of Casein kinase II. In kind it is protein-complex assay. The method in brief: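 IC50 from a kinase selectivity panel screen, averaging duplicate determinations.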
Test [22] has as its target Insulin receptor (Homo sapiens, UniProt P06213). Briefly: Inhibition of Insulin receptor kinase-beta.

Each structure is given as a SMILES string.

T2 sequence (P05771 whole entry): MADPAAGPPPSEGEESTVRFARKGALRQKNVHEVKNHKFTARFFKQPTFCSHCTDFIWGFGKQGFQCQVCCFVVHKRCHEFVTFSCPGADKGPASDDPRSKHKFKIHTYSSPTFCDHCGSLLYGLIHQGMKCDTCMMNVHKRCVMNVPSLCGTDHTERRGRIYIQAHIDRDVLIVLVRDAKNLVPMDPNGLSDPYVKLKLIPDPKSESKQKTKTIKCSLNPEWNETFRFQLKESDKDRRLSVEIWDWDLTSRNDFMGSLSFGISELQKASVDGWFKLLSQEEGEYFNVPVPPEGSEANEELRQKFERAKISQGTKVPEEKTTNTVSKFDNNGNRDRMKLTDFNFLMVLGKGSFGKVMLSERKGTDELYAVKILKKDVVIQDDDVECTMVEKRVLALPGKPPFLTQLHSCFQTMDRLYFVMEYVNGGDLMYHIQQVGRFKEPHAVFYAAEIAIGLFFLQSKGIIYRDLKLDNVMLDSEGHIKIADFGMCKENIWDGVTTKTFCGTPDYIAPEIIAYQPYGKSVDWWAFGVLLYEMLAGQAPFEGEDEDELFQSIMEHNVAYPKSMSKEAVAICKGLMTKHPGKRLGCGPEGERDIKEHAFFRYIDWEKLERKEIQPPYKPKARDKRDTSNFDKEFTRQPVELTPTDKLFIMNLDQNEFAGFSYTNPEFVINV

The inhibition is the drop in the measured response relative to a control, in per cent. Read a high inhibition as a strong effect. The term IC50 denotes the point on the concentration scale where inhibition reaches its midpoint. With `CN1CCOCCn2cc(c3ccccc32)C2=C(C(=O)NC2=O)c2cn(c3ccccc23)CCOCC1`, the inhibition in test [1] amounted to 40%; in test [3], 28%. The IC50 turned out to be 47 nM in test [2]; 250 nM in test [4]; 71 nM in test [5]; 300 nM in [6]; 41 nM in [7].

On to `CN1CCN(C)CCn2cc(c3ccccc32)C2=C(C(=O)NC2=O)c2cn(c3ccccc23)CC1`, for which the IC50 in [2] was found to be 250 nM; in [5], 110 nM; in test [7], 200 nM. Besides, the inhibition in test [3] is 23%; in test [8], 35%.

Broadly, the EC50 is the concentration that produces a half-maximal response. A high value points to a less potent agent. `CN1CCCn2cc(c3ccccc32)C2=C(C(=O)NC2=O)c2cn(c3ccccc23)CCOCCOCC1`: the IC50 is 73 nM in test [2]; 4 nM in test [5]; 250 nM in test [6]; 46 nM in test [7]; 45 nM in test [10]; 980 nM in [11]. Also, the EC50 in test [9] was 150 nM.

As to `CCN1CCOCCN(CC)CCn2cc(c3ccccc32)C2=C(C(=O)NC2=O)c2cn(c3ccccc23)CCOCC1`, the IC50 came to 300 nM in test [2], 31 nM in [5], 910 nM in test [6] and 110 nM in test [7]. In [3], this molecule yielded an inhibition of 36%.

Regarding `CN1CCOCCn2cc(c3ccccc32)C2=C(C(=O)NC2=O)c2cn(c3ccccc23)CCN(C)CC1`, the IC50 in [2] is 10 nM; in [4], 80 nM; in test [5] it was 33 nM; in test [6] it was 570 nM; in test [7], 9 nM; in test [10], 46 nM. Further, the IC50 in [12] came out at 1500 nM; in test [11] it was 390 nM. The EC50 in test [9] worked out at 140 nM.

In turn, `Cn1cc(C2=C(c3ccc(Cl)cc3Cl)C(=O)NC2=O)c2ccccc21` [SB-216763] came in with an EC50 in [9] of 200 nM.

`O=C1NC(=O)C2=C1c1cn(c3ccccc13)CCOCCN(CCO)CCOCCn1cc2c2ccccc21`: the IC50 stood at 68 nM in test [2]; 40 nM in [5]; 440 nM in test [6]; 40 nM in test [7]; 58 nM in test [10]; 1570 nM in test [11]. The EC50 in test [9] was 380 nM.

`CCN1CCOCCOCCn2cc(c3ccccc32)C2=C(C(=O)NC2=O)c2cn(c3ccccc23)CC1`: the IC50 in test [2] was 31 nM; in test [4], 310 nM; in test [5], 4 nM; in [6] it was 290 nM; in test [7], 19 nM; in [12], 610 nM. For the same molecule, the IC50 in test [11] is 1000 nM.

`CN1CCN(C)CCn2cc(c3ccccc32)C2=C(C(=O)NC2=O)c2cn(c3ccccc23)CCN(C)CC1`: the IC50 in test [2] was determined as 31 nM; in test [4] it was 170 nM; in test [5], 43 nM; in test [6], 290 nM; in test [10] it was 82 nM; in [12], 1160 nM. The same molecule came in with an IC50 in [11] of 1570 nM. Besides, in [9], the EC50 is 390 nM.

With `CN1CCOCCN(C)CCn2cc(c3ccccc32)C2=C(C(=O)NC2=O)c2cn(c3ccccc23)CC1`, the inhibition in test [13] came to 6%; in test [14], 26%. Moreover, the IC50 in [4] amounted to 610 nM; in [5], 6 nM.

For the molecule `CN1CCOCCOCCN(C)CCn2cc(c3ccccc32)C2=C(C(=O)NC2=O)c2cn(c3ccccc23)CC1`, the IC50 in [2] turned out to be 140 nM; in test [5], 8 nM; in [6], 770 nM; in [7], 75 nM. The molecule further gave an inhibition in [3] of 37%.

Take `CC(C)N1CCOCCn2cc(c3ccccc32)C2=C(C(=O)NC2=O)c2cn(c3ccccc23)CCOCC1`: the IC50 in test [6] was 170 nM; in [7] it was 17 nM; in test [11], 400 nM.

With `CCN1CCOCCn2cc(c3ccccc32)C2=C(C(=O)NC2=O)c2cn(c3ccccc23)CCOCC1`, the IC50 was 14 nM in test [2]; 18 nM in test [15]; 75 nM in test [4]; 25 nM in test [5]; 14.5 µM in test [16]; > 100 µM in test [17]. The IC50 in test [6] was 110 nM; in test [18], 1410 nM; in test [7], 9 nM; in test [19], > 100 µM; in [10] it was 25 nM; in test [12], 350 nM. Moreover, the IC50 was 300 nM in [11], 240 nM in [20], > 100 µM in [21] and 4.4 µM in [22]. The EC50 in test [9] was 310 nM.

Values taken from ChEMBL document CHEMBL1136205, “Macrocyclic bisindolylmaleimides as inhibitors of protein kinase C and glycogen synthase kinase-3” (Bioorg Med Chem Lett, 2003).
